From PubChem BioAssay
CIT2 TOR yeast – modulators of CIT2-GFP expression in yeast, primary screen, S. cerevisiae, GFP fusion, multiplex flow cytometry, MLPCN library; S. cerevisiae CIT2-GFP strain, 3 h; 100 means same as DMSO wells; GFP response vs DMSO, % at 10 µM; hit rate 0.065% among 320,000; AID 2029, 2009;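 active = GFP response relative to DMSO above a set limit, near the screen mean plus 3 SD, cut at about 150% in these data; inconclusive = Fewer than 70 cells measured for a yeast strain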;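 note: ratio of well median GFP fluorescence to mean of DMSO wells on the plate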
LAP4 TOR yeast – modulators of LAP4-GFP expression in yeast, primary screen, S. cerevisiae, multiplex flow cytometry, MLPCN library. 3 h; median GFP as percent of DMSO wells. hit rate 0.34% among 320,000. GFP response vs DMSO, % at 10 µM. AID 2023, 2009;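 active = GFP response vs DMSO above a set limit, about the screen mean plus 3 SD, cut at about 150% in these data; inconclusive = under 70 cell events counted for the yeast strain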
T cell HTS – modulators of CD8 T cell-vesicle binding, primary screen, mouse 2C CD8+ T cells, flow cytometry; response (vesicle binding), % at 7 µM; hit rate 0.068% among 330,000; 2C CD8+ T cell-vesicle binding; active compounds read low; AID 2052, 2009;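 active = response, share of CD8 T cells binding vesicles, and their 90th percentile fluorescence all below set limits, cut at about 80% in these data, passing the limit was not always enough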;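 note: values below 100% mean blocked vesicle binding to the CD8+ T cells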
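Test system: purified 2C TCR transgenic mouse naive CD8+ T cells. Probe or stimulus: QL9-peptide-loaded Drosophila micro-vesicles bearing Ld, ICAM-1 and B7-1. Incubation: binding step 1.5 h, 37 °C, antibody labelling 20 min, ice. Measured by: flow cytometry of vesicle-bound cells.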
AGP1 TOR yeast – modulators of AGP1-GFP expression in yeast TOR pathway, primary screen, cell-based, multiplex flow cytometry, S. cerevisiae, MLPCN library; hit rate 0.02% among 320,000; GFP response vs DMSO, % at 10 µM; AID 2066, 2009; 3 h; GFP as percent of DMSO wells;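 active = GFP response relative to DMSO above a set limit, near screen average plus 3 SD, cut at about 150% in these data; inconclusive = fewer than 70 cells counted for the yeast strain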;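 note: median GFP channel fluorescence of the gated AGP1 strain per well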
RPL19A-GFP yeast – RPL19A-GFP expression modulators in yeast, primary screen, cell-based, S. cerevisiae, multiplex flow cytometry, MLPCN | S. cerevisiae RPL19A-GFP strain, 3 h; active compounds read low | percent response vs DMSO, % at 10 µM | hit rate 0.3% among 330,000;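 active = percent response vs DMSO below 50%; inconclusive = fewer than 70 events counted for the yeast strain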;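 note: median channel GFP fluorescence of the barcoded RPL19A-GFP strain; lower means less RPL19A-GFP as with rapamycin TOR inhibition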
MEP2 TOR yeast – modulators of MEP2-GFP levels in yeast, primary screen, S. cerevisiae, multiplex flow cytometry, MLPCN library. S. cerevisiae MEP2-GFP strain, 3 h; 100% = DMSO control level. AID 2016, 2009. hit rate 0.51% among 330,000. GFP response vs DMSO, % at 10 µM;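 active = GFP response versus DMSO above a set limit, roughly screen mean plus 3 SD, cut at about 180% in these data; inconclusive = fewer than 70 cells counted for a yeast strain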;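 note: median GFP fluorescence of the barcode-gated MEP2-GFP cells per well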
Numbers stand for hits; . = inactive; ? = inconclusive; / = no result given; ! = a repeat was not active; [ ] = dose if it differs, or a comment. Most compounds without a hit are left out; they make up all but 0.96% or so of the library.

SMILES | CIT2 TOR yeast | LAP4 TOR yeast | T cell HTS | AGP1 TOR yeast | RPL19A-GFP yeast | MEP2 TOR yeast
COc1ccc(NC(=O)NC23CC4CC(CC(C4)C2)C3)cc1OC | ? | . | . | / | 16[may fluoresce violet] | 283[may fluoresce violet]
COCCn1c(=N)c(C(=O)NCc2ccco2)cc2c(=O)n3ccccc3nc21 | . | . | . | . | . | 573
CCOc1cc2[nH]c(=O)n(CCCCCC(=O)NCc3ccco3)c(=O)c2cc1OCC | ? | . | . | . | . | 190[may fluoresce violet]
CCOc1cc(C(=O)Nc2cc(C(=O)OC)ccc2C)ccc1OCC(=O)N1CCOCC1 | . | . | . | . | . | .
CCn1cc([N+](=O)[O-])c(=O)c2cc(F)c(N3CCOCC3)cc21 | ? | . | . | ? | . | 255[may fluoresce violet]
CCN(CC)c1ccc(C=C2C(=O)OC(c3ccccc3)OC2=O)cc1 (configuration not stated) | . | . | . | . | . | .
Oc1ccc(N=Nc2ccc3c(c2)OCCO3)c2cccnc12 | . | . | . | . | . | .
CCOC(=O)Nc1ccc2c(c1)N(C(=O)CCN1CCN3CCCC3C1)c1ccccc1CC2 (configuration not stated) | . | . | . | . | . | .
Cc1c(C(=O)NCCSCc2cccc(C(F)(F)F)c2)cnn1-c1ccc(F)cc1 | . | 153 | . | . | . | .
O=C(CN(Cc1ccccc1Cl)C(=O)c1csnn1)NCc1ccccc1 | ? | . | . | . | . | 283[may fluoresce violet]
Oc1[nH]c(=S)sc1C=C1N=c2ccccc2=N1 | . | . | . | . | . | .
Cc1nc(C(C)NC(=O)c2cc(COc3ccc(C)c(C)c3)on2)c(C)s1 (configuration not stated) | ? | . | . | ? | 17[may fluoresce violet] | .
CN1CCCN(C(=O)CNC(=O)c2ccccc2F)CC1 | . | . | . | . | . | .
CC1=C(C(=O)NCc2ccccc2)C(c2cccnc2)n2ncnc2N1 (configuration not stated) | . | . | . | . | . | .
Cc1nc(Cl)nc(N(C)c2ccccc2)c1[N+](=O)[O-] | . | . | . | . | . | .
N=c1c(C(=O)NCCN2CCOCC2)cc2c(=O)n3ccccc3nc2n1Cc1ccc(F)cc1 | ? | . | . | . | 28[may fluoresce violet] | .
C/C(CCC12CC3CC(CC(C3)C1)C2)=N\NC(N)=S | . | 184 | . | . | . | .
Cc1cc(Cl)ccc1NC(=O)COC(=O)CCNS(=O)(=O)c1ccccc1 | . | . | 0.0 | . | . | .
O=C(NCCCN1CCOCC1)C(=O)N/N=C/c1ccc2c(c1)OCO2 | ? | . | . | ? | 47[may fluoresce violet] | 298[may fluoresce violet]
Cc1nc(C)n(CC(C)C(=O)N2CCN(S(=O)(=O)c3ccccc3)CC2)n1 (configuration not stated) | ? | ? | . | ? | 40[may fluoresce violet] | ?
C=CC(C)(C)c1c(O)c(CC=C(C)C)c(O)c2c(=O)c3ccc(O)c(O)c3oc12 | . | . | 32 | . | . | .
Cc1cc(C)n(-c2ccc(C(=O)N3CCN(S(=O)(=O)c4ccc(C(C)C)cc4)CC3)cc2)n1 | ? | . | . | . | . | 221[may fluoresce violet]
CCC(=O)Nc1ccc(C(=O)CN2C(=O)NC3(CCCCCC3)C2=O)cc1 | . | . | . | . | . | .
CCn1c(C)c(P(c2ccccc2)c2ccccc2)[n+]2ccccc12 | . | . | . | . | . | .
Cc1ccc(N2CC(C(=O)Nc3c4c(nn3C(C)(C)C)CS(=O)(=O)C4)CC2=O)cc1C (configuration not stated) | . | . | . | . | . | .
SMILES | CIT2 TOR yeast | LAP4 TOR yeast | T cell HTS | AGP1 TOR yeast | RPL19A-GFP yeast | MEP2 TOR yeast
Cc1cc(NC(=O)c2coc(=O)c(Br)c2)ccc1C(C)C | . | . | . | . | . | .
COc1ccc(C2C(C(=O)NCc3ccccc3)=C(C)Nc3ncnn32)cc1OC (configuration not stated) | ? | . | . | ? | . | 200[may fluoresce violet]
Cn1c(N)nc2nc(CCc3ccccc3)c(=O)[nH]c2c1=O | . | . | . | . | . | .
C/C(CC(=O)Nc1cccnc1)=N\NC(=O)C(C)Oc1ccc(Cl)cc1Cl (configuration not stated) | . | . | . | . | . | .
Cc1cccn2c(=O)nc(SCC(=O)N3CCC(C)CC3)nc12 | . | . | . | . | . | .
NC(=O)COc1c(-c2ccc(Br)o2)oc2ccccc2c1=O | . | . | . | . | . | .
COc1cc(S(=O)(=O)N2CCOCC2)ccc1NC(=O)c1cc2c(s1)CCC2 | ? | . | . | . | 39[may fluoresce violet] | 233[may fluoresce violet]
C=CCNC(=O)c1cc2c(=O)n3cc(C)ccc3nc2nc1NCC1CCCO1 (configuration not stated) | ? | . | . | ? | 29[may fluoresce violet] | 179[may fluoresce violet]
Cc1cc(=O)oc2cc(NS(=O)(=O)c3ccccc3)ccc12 | ? | . | . | . | . | 561[may fluoresce violet]
COc1ccccc1NC(=S)N1CCC(c2nc3cc(C)c(C)cc3[nH]2)CC1 | ? | . | . | ? | . | 300[may fluoresce violet]
COc1cc(/C=N/N(C)C)cc(Br)c1O | ? | . | . | ? | 40[may fluoresce violet] | 461[may fluoresce violet]
O=C(c1ccccc1)N1CCN(C(=O)c2ccc3c(c2)OCO3)CC1 | . | . | . | . | . | .
Cc1cc(C)c(S(=O)(=O)N2CCN(C(=O)C(C)Cn3nc(C)nc3C)CC2)c(C)c1 (configuration not stated) | . | . | . | . | . | .
c1ccc(C(c2nnnn2Cc2cccs2)N2CCN(C3CCCC3)CC2)cc1 (configuration not stated) | ? | . | . | ? | 33[may fluoresce violet] | 231[may fluoresce violet]
CN1CCN(C(=O)c2ccc3c(c2)NC(=O)C(C)(C)O3)CC1 | ? | . | . | ? | 15[may fluoresce violet] | 259[may fluoresce violet]
O=C(CSc1ncn[nH]1)CSc1ncn[nH]1 | . | . | 11 | . | . | .
O=C(Cc1ccccc1)Nc1ncccn1 | . | . | . | . | . | .
CC(C)N(Cc1cc2ccccc2[nH]c1=O)C(=O)c1cccc([N+](=O)[O-])c1 | ? | . | . | ? | 44[may fluoresce violet] | 319[may fluoresce violet]
Cc1cc(C)c(C(=O)COC(=O)c2ccc([N+](=O)[O-])o2)cc1C | . | 225 | . | . | . | .
OC/C(Br)=C(\Br)CO | . | . | . | . | . | .
CCN(Cc1ccc(NC(C)=O)cc1)CC1CCCN(CCc2cccc(OC)c2)C1 (configuration not stated) | . | . | . | . | . | .
CN=Cc1sc2ccccc2c1O | . | . | . | . | . | .
O=S(=O)(c1cccc(S(=O)(=O)N2CCOCC2)c1)N1CCCCC1 | ? | . | . | ? | 40[may fluoresce violet] | 279[may fluoresce violet]
COC(=O)Nc1ccc2c(c1)N(C(=O)CCN1CCN3CCCC3C1)c1ccccc1CC2 (configuration not stated) | . | 157! | . | . | . | 229!
O=C(Nc1cccnc1)c1c(O)c2cccc3c2n(c1=O)CC3 | ? | . | . | ? | 49[may fluoresce violet] | .
